Results as given in ChEMBL document CHEMBL4219099, “Design, synthesis and biological evaluation of novel 7-azaspiro[3.5]nonane derivatives as GPR119 agonists” (Bioorg Med Chem, 2018).
pEC50, pIC50: −log10 of the molar value. ≈ marks a conversion by molar mass, not a printed value.

Assays:
[1] = Aqueous solubility of the compound in pH 6.8 phosphate buffer after 24 hrs by HPLC analysis; type: physicochemical
How it was run: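 Excess solid shaken in pH 6.8 phosphate buffer at 25 °C for 24 h. Suspension centrifuged at 3000 and 11000 rpm, 10 min each. Supernatant diluted in 50% aqueous acetonitrile and quantified by reversed-phase HPLC (0.1% phosphoric acid/acetonitrile, column 40 °C, UV 210 nm).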

[2] = Solubility of the compound in fasted state simulated intestinal fluid incubated for 2 hrs in shaker and subsequently incubated at 37 degC for 22 hrs in water bath by HPLC analysis; type: physicochemical
How it was run: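 FaSSIF (pH 6.5) with excess compound shaken at 25 °C for 2 h, then held at 37 °C for 22 h. Centrifuged at 3000 and 11000 rpm, 10 min. Supernatant diluted with 50% aqueous acetonitrile or acetonitrile/methanol 1:1. Concentration by reversed-phase HPLC: 0.1% phosphoric acid/acetonitrile, column 40 °C, UV 210 nm.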

[3] = target: T1, Glucose-dependent insulinotropic receptor (Homo sapiens, UniProt Q8TDV5); assay: Agonist activity at human GPR119 expressed in Flp-In-T-Rex-HEK293 cells assessed as increase in intracellular cAMP level after 30 mins by HTRF assay; type: functional, cell-based
T1 sequence (Q8TDV5 whole entry): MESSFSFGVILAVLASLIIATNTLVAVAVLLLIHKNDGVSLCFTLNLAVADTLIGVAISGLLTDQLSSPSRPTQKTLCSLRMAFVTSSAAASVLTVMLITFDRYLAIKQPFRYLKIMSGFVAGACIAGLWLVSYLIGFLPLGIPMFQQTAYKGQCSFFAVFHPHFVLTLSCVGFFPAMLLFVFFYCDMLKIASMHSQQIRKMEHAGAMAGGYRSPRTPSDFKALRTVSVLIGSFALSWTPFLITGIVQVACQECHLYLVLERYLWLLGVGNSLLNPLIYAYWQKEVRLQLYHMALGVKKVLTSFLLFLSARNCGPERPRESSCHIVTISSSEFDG
How it was run: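 Flp-In-T-Rex-HEK293 cells overexpressing human GPR119, tetracycline-induced 24 h, plated at 5000 cells/well in D-MEM with 1 mM IBMX and 0.01% BSA, then exposed to compound 30 min at 37 °C. cAMP read with HiRange HTRF kit. Basal cAMP subtracted from stimulated level; EC50 taken as concentration giving 50% of maximal response, fitted from dose-response curves.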

Cytochrome P450 2C9 = Cytochrome P450 2C9 (Homo sapiens, UniProt P11712); assay: Inhibition of CYP2C9 in human liver microsomes; type: ADME; conditions: for pIC50: read-out: IC50
Cytochrome P450 2C19 = Cytochrome P450 2C19 (Homo sapiens, UniProt P33261); assay: Inhibition of CYP2C19 in human liver microsomes; type: ADME; conditions: for pIC50: read-out: IC50
[4] = AUC (0 to t) in Sprague-Dawley rat plasma at 10 mg/kg, po by liquid chromatography-tandem mass spectrometry analysis; type: ADME, organism-based
How it was run: (§1)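 Fasted male SD rats given a single dose, iv 3 mg/kg in 20% 2-hydroxypropyl-β-cyclodextrin or po 10 mg/kg in 0.5% methylcellulose with 0.1% Tween80. Tail-vein blood taken at time points and spun to plasma. Analyte quantified by LC-MS/MS; parameters from non-compartmental analysis.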

Cytochrome P450 2D6 = Cytochrome P450 2D6 (Homo sapiens, UniProt P10635); assay: Inhibition of CYP2D6 in human liver microsomes; type: ADME
[5] = Half life in Sprague-Dawley rat plasma at 3 mg/kg, iv by liquid chromatography-tandem mass spectrometry analysis; type: ADME, organism-based; how it was run: as §1
[6] = Volume of distribution at steady state in Sprague-Dawley rat plasma at 3 mg/kg, iv by liquid chromatography-tandem mass spectrometry analysis; type: ADME, organism-based; conditions: read-out: Vdss; how it was run: as §1
Cytochrome P450 3A4 = Cytochrome P450 3A4 (Homo sapiens, UniProt P08684); assay: Inhibition of CYP3A4 in human liver microsomes; type: ADME
Cytochrome P450 1A2 = target: T2, Cytochrome P450 1A2 (Homo sapiens, UniProt P05177); assay: Inhibition of CYP1A2 in human liver microsomes; type: ADME
T2 sequence (P05177 whole entry): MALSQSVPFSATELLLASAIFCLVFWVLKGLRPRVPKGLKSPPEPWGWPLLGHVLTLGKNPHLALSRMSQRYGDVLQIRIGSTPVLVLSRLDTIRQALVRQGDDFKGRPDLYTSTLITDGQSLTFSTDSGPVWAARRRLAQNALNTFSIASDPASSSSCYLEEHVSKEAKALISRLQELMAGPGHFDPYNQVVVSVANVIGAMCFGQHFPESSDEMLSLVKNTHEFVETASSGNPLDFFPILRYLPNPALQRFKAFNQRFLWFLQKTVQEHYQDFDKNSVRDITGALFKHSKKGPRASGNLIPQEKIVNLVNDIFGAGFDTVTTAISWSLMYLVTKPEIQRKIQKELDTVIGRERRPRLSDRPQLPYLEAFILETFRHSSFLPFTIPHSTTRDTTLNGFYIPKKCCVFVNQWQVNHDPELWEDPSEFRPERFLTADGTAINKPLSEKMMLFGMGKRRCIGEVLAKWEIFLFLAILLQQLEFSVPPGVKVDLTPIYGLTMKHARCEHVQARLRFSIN

[7] = Oral bioavailability in Sprague-Dawley rat plasma at 10 mg/kg by liquid chromatography-tandem mass spectrometry analysis; type: ADME, organism-based; how it was run: as §1
[8] = Clearance in Sprague-Dawley rat plasma at 3 mg/kg, iv or 10 mg/kg, po by liquid chromatography-tandem mass spectrometry analysis; type: ADME, organism-based; how it was run: as §1
Rattus norvegicus [9] = assay: Antidiabetic activity in Zucker diabetic rat assessed as reduction in plasma glucose AUC (0 to 2 hrs) at 10 mg/kg, po pretreated for 30 mins followed by glucose challenge by oGTT assay relative to control; type: functional; set-up: scale not given: the % may be the effect or the level left
How it was run: (§2)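 Male Zucker diabetic fatty and lean rats, 9 weeks old, fasted overnight. Dosed orally in 20 w/v% HP-β-CD; 30 min later given oral glucose at 2 g/kg. Tail-vein plasma glucose followed over 2 h by glucose assay kit. Glucose excursion expressed as ΔAUC 0–2 h versus vehicle; mean ± SE, Welch's t-test.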

Rattus norvegicus [10] = assay: Antidiabetic activity in Zucker diabetic rat assessed as reduction in plasma glucose AUC (0 to 2 hrs) at 30 mg/kg, po pretreated for 30 mins followed by glucose challenge by oGTT assay relative to control; type: functional; set-up: scale not given: the % may be the effect or the level left; how it was run: as §2

Sequence of Cytochrome P450 2C19 (P33261 whole entry): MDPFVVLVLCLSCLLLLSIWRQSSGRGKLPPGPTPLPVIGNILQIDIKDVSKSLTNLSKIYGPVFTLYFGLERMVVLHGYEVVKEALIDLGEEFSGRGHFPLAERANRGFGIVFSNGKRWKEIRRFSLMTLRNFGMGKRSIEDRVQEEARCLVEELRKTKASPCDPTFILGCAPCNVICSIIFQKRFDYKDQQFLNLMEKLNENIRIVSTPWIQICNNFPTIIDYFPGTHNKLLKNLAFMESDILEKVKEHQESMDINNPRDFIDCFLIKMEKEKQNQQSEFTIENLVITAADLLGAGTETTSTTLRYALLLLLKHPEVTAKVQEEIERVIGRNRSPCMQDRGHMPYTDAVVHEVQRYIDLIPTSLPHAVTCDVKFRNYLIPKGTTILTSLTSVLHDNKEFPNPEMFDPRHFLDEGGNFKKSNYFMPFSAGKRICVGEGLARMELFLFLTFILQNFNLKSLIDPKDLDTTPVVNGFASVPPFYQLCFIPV
Sequence of Cytochrome P450 2C9 (P11712 whole entry): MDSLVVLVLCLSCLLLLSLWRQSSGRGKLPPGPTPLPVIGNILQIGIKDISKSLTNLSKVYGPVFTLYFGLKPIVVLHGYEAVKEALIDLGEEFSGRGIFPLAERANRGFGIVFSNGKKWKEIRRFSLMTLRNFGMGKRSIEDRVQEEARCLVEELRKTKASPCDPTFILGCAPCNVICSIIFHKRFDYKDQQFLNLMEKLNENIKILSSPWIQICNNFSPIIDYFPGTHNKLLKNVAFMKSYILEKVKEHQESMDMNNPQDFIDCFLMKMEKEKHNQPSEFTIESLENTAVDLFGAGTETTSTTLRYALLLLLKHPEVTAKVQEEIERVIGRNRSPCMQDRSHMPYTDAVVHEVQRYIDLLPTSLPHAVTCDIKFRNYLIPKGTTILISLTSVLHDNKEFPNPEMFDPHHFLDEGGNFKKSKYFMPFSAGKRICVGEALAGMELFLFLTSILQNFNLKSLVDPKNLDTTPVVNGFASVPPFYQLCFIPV
Sequence of Cytochrome P450 2D6 (P10635 whole entry): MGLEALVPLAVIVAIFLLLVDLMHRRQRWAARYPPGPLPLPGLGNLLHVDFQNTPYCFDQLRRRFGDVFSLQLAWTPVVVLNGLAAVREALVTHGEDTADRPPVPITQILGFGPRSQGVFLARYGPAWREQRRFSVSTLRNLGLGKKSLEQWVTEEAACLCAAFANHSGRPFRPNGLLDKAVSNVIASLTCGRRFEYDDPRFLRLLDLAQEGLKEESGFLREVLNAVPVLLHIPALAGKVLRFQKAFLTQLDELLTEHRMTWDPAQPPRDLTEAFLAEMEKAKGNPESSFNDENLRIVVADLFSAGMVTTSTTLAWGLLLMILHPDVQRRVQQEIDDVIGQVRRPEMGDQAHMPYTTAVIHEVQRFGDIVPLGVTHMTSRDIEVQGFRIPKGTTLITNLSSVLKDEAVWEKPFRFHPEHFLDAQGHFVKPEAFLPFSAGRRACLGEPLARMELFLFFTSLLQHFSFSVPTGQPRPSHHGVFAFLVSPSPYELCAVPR
Sequence of Cytochrome P450 3A4 (P08684 whole entry): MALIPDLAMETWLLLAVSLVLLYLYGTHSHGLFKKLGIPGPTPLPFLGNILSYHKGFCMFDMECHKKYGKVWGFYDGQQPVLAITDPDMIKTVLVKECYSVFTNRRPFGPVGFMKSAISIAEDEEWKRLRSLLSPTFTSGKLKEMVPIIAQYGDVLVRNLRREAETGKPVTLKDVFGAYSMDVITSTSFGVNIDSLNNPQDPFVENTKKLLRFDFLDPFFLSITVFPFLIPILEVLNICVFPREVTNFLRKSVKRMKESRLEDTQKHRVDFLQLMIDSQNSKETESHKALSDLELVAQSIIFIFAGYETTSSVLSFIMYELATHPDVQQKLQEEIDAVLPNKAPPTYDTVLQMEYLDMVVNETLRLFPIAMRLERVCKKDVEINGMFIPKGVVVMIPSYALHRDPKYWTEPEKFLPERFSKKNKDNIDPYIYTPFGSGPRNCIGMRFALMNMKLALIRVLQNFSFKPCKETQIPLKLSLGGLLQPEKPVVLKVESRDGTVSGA

| SMILES | solubility at 24 h [1] [µg/mL] | solubility at 24 h [2] [µg/mL] | pEC50 [3] | other results |
| --- | --- | --- | --- | --- |
| CC(C)OC(=O)N1CCC2(CC1)CC(CCCOc1ccc(S(C)(=O)=O)c(F)c1)C2 | < 0.16 | 2.52 (≈ 5.71 µM) | 7.74 |  |
| CC(C)(C)OC(=O)N1CCC2(CC1)CC(CCCOc1ccc(S(C)(=O)=O)c(F)c1)C2 |  |  | 8.05 |  |
| CCc1cnc(N2CCC3(CC2)CC(CCCOc2ccc(S(C)(=O)=O)cc2F)C3)nc1 |  |  | 6.65 |  |
| CC(C)(C)OC(=O)N1CCC2(CCC(CCCOc3ccc(S(C)(=O)=O)cc3)CC2)CC1 |  |  | 5.59 |  |
| CC(C)(C)COC(=O)N1CCC2(CC1)CC(CCCOc1ccc(S(C)(=O)=O)c(F)c1)C2 |  |  | 7.51 |  |
| CC(C)OC(=O)N1CCC2(CC1)CC(CCCOc1ccc(C(=O)N(C)C3CC3)c(F)c1)C2 |  |  | 7.17 |  |
| CC1(OC(=O)N2CCC3(CC2)CC(CCCOc2ccc(S(C)(=O)=O)c(F)c2)C3)CC1 | < 0.15 | 1.27 (≈ 2.8 µM) | 7.89 |  |
| Cc1ccc(N2CCC3(CC2)CC(CCCOc2ccc(S(C)(=O)=O)cc2)C3)nc1 |  |  | 6.46 |  |
| CC(C)OC(=O)N1CCC2(CC1)CC(CCCOc1ccc(S(C)(=O)=O)cc1)C2 | 0.17 (≈ 0.401 µM) | 7.09 (≈ 16.7 µM) | 7.15 |  |
| CCc1cnc(N2CCC3(CC2)CC(CCCOc2ccc(S(C)(=O)=O)c(F)c2)C3)nc1 |  |  | 6.91 |  |
| CC(C)(C)OC(=O)N1CCC2(CC1)CC(CCCOc1ccc(S(C)(=O)=O)cc1F)C2 |  |  | 7.60 |  |
| CC(C)(C)OC(=O)N1CCC2(CC1)CC2CCOc1ccc(S(C)(=O)=O)cc1 (stereo unspecified) |  |  | 5.62 |  |
| CC(C)OC(=O)N1CCC2(CC1)CC(CCCOc1ccc(C(=O)N3CC(O)C3)c(F)c1)C2 | 1.89 (≈ 4.09 µM) |  | 7.40 | pIC50 (Cytochrome P450 2C9): > 5.00; pIC50 (Cytochrome P450 2C19): > 5.00 |
| CC(C)OC(=O)N1CCC2(CC1)CC(CCCOc1ccc(C(=O)N3CCC3)c(F)c1)C2 | 3.43 (≈ 7.68 µM) |  | 7.47 | pIC50 (Cytochrome P450 2C9): > 5.00; pIC50 (Cytochrome P450 2C19): > 5.00 |
| CC(C)(C)OC(=O)N1CCC2(CC1)CC(CCCOc1ccc(S(C)(=O)=O)cc1)C2 | < 0.13 | 3.48 (≈ 7.95 µM) | 7.85 |  |
| CC(C)(C)OC(=O)N1CCC2(CC1)CC2CCCOc1ccc(S(C)(=O)=O)cc1 (stereo unspecified) |  |  | 6.08 |  |
| CC(C)OC(=O)N1CCC2(CC1)CC(CCCOc1ccc(C(=O)NC3CC3)nc1)C2 | 2.11 (≈ 4.91 µM) |  | 7.33 |  |
| CC(C)OC(=O)N1CCC2(CC1)CC(CCCOc1ccc(C(=O)NCC(N)=O)c(F)c1)C2 | 1.77 (≈ 3.82 µM) | 18.4 (≈ 39.7 µM) | 7.32 | AUC(0-t) [4]: 9510 ng·h/mL; IC50 (Cytochrome P450 2D6): Not Active; half-life [5]: 50.5 min; IC50 (Cytochrome P450 2C9): Not Active; Vd [6]: 1.01 L/kg; IC50 (Cytochrome P450 3A4): Not Active; IC50 (Cytochrome P450 1A2): Not Active; bioavailability [7]: 88.6%; IC50 (Cytochrome P450 2C19): Not Active; clearance [8]: 15.5 mL/min/kg; Activity (Rattus norvegicus [9]): 34%; Activity (Rattus norvegicus [10]): 40.2% |
| CC(C)c1noc(N2CCC3(CC2)CC(CCCOc2ccc(S(C)(=O)=O)cc2)C3)n1 | < 0.13 | 2.51 (≈ 5.61 µM) | 7.46 |  |
| CC(C)OC(=O)N1CCC2(CC1)CC(CCCOc1ccc(C(=O)N3CCCC3)c(F)c1)C2 | 3.85 (≈ 8.36 µM) | 92.4 (≈ 201 µM) | 7.54 | pIC50 (Cytochrome P450 2C9): > 5.00; pIC50 (Cytochrome P450 1A2; read-out: IC50): > 5.00; pIC50 (Cytochrome P450 2C19): > 5.00 |
| CC(C)(C)OC(=O)N1CCC2(CCC(CCOc3ccc(S(C)(=O)=O)cc3)CC2)CC1 |  |  | 7.26 |  |
| CC(C)(C)OC(=O)N1CCC2(CC1)CC(CCOc1ccc(S(C)(=O)=O)cc1)C2 |  |  | 6.74 |  |
| CC(C)OC(=O)N1CCC2(CC1)CC(CCCOc1ccc(C(N)=O)c(F)c1)C2 |  |  | 7.28 |  |
| CC(C)OC(=O)N1CCC2(CC1)CC(CCCOc1ccc(C(=O)NC3CC3)c(F)c1)C2 | 0.21 (≈ 0.47 µM) | 8.58 (≈ 19.2 µM) | 8.10 |  |
| CC(C)OC(=O)N1CCC2(CC1)CC(CCCOc1ccc(C(=O)NC3CC3)cn1)C2 | 2.24 (≈ 5.21 µM) |  | 7.20 |  |
| CC(C)(C)OC(=O)N1CCC2(CC1)CC(CCCCOc1ccc(S(C)(=O)=O)cc1)C2 |  |  | 6.81 |  |
| CCc1cnc(N2CCC3(CC2)CC(CCCOc2ccc(S(C)(=O)=O)cc2)C3)nc1 | < 0.12 | 0.64 (≈ 1.44 µM) | 7.51 |  |
| CS(=O)(=O)c1ccc(OCCCC2CC3(CCN(C(=O)OC4CCCC4)CC3)C2)cc1F | < 0.14 | 7.65 (≈ 16.4 µM) | 7.64 |  |
